Reference: ChEMBL document CHEMBL4184148 (Bioorg Med Chem Lett, 2017)

Columns and labels:
[1] = biological target: Aurora kinase C (Homo sapiens) (UniProt Q9UQB9); experiment: Binding affinity to wild-type human full length AURKC (M1 to S275 residues) expressed in Escherichia coli BL21 at 1 uM by Kinomescan method relative to control
[2] = biological target: Cyclin-dependent kinase 18 (Homo sapiens) (UniProt Q07002); experiment: Binding affinity to wild-type human full length PCTK3 (M3 to F474 residues) expressed in Escherichia coli BL21 at 1 uM by Kinomescan method relative to control
Method in brief: (§1)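 Kinome-wide competition binding panel run by an outside provider, with each compound tested at a single concentration. Activity is read against the kinase panel.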

[3] = biological target: Ribosomal protein S6 kinase alpha-4 (Homo sapiens) (UniProt O75676); experiment: Binding affinity to wild-type human partial length N-terminal RPS6KA4 kinase domain 1 expressed in Escherichia coli BL21 at 1 uM by Kinomescan method relative to control
[4] = biological target: Serine/threonine-protein kinase/endoribonuclease IRE1 (Homo sapiens) (UniProt O75460); experiment: Binding affinity to wild-type human partial length ERN1 (S551 to E852 residues) expressed in HEK293 cells at 1 uM by Kinomescan method relative to control; format: cell-based
[5] = system: Tyrosine-protein kinase ABL1 (Homo sapiens), P00519 [Q252H]; experiment: Binding affinity to human non-phosphorylated ABL1 Q252H mutant (S229 to K512 residues) expressed in HEK293 cells at 1 uM by Kinomescan method relative to control; format: cell-based
[6] = biological target: RAC-beta serine/threonine-protein kinase (Homo sapiens) (UniProt P31751); experiment: Binding affinity to wild-type human partial length AKT2 expressed in Escherichia coli BL21 at 1 uM by Kinomescan method relative to control; method in brief: as §1
[7] = biological target: Ephrin type-A receptor 8 (Homo sapiens) (UniProt P29322); experiment: Binding affinity to wild-type human partial length EPHA8 (Q608 to C920 residues) expressed in Escherichia coli BL21 at 1 uM by Kinomescan method relative to control
Chain of Ephrin type-A receptor 8 (Homo sapiens) (P29322 whole entry, the tested form may be a part): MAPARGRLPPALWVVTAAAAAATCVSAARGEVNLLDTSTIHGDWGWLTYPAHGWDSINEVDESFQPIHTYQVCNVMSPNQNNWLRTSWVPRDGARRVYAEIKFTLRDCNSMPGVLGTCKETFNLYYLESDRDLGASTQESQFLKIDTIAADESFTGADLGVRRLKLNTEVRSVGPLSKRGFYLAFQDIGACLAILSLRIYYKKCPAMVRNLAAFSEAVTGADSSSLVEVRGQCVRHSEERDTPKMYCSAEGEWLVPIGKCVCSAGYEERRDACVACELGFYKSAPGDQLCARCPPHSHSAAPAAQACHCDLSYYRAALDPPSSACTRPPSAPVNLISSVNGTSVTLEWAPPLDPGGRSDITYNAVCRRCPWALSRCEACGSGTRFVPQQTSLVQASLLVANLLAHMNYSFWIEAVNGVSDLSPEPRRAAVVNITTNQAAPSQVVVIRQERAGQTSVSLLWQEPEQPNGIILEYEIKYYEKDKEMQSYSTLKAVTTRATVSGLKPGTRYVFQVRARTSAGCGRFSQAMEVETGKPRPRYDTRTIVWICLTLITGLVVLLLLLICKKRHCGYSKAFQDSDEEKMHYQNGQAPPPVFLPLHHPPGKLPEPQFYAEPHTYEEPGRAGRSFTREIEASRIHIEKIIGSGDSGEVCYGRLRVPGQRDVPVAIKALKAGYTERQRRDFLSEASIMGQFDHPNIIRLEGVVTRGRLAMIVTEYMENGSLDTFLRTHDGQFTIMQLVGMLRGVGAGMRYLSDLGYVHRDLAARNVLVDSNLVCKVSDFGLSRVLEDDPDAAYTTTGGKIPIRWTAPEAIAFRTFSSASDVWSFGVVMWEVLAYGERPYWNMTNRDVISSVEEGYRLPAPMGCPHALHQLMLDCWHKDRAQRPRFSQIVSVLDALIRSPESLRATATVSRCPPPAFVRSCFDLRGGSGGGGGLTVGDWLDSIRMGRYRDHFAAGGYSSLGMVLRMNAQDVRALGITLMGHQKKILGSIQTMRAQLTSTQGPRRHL

[8] = system: Epidermal growth factor receptor (Homo sapiens), P00533 [G719C]; experiment: Binding affinity to human partial length EGFR G719C mutant (R669 to V1011 residues) expressed in Escherichia coli BL21 at 1 uM by Kinomescan method relative to control
[9] = biological target: Tyrosine-protein kinase CSK (Homo sapiens) (UniProt P41240); experiment: Binding affinity to wild-type human full length CSK (M1 to L450 residues) expressed in Escherichia coli BL21 at 1 uM by Kinomescan method relative to control
Chain of Tyrosine-protein kinase CSK (Homo sapiens) (P41240 2-450 limits assumed): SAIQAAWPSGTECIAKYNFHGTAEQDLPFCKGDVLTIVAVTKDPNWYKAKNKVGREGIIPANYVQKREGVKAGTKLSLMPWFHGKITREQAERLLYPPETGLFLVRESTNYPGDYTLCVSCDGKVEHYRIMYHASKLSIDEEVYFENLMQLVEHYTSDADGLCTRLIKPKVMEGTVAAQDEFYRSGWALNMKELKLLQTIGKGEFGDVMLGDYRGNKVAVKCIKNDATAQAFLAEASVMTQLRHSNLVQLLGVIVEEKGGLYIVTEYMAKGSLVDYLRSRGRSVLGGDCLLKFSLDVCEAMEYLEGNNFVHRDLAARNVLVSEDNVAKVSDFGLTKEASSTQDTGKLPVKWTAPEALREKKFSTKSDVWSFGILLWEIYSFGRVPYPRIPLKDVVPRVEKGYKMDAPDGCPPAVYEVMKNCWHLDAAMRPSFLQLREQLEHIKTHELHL
Method in brief: (§2)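 Run as one kinome-wide competition binding panel with each compound at a single fixed concentration. Results were plotted as a kinome-wide selectivity map.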

[10] = biological target: Death-associated protein kinase 3 (Homo sapiens) (UniProt O43293); experiment: Binding affinity to wild-type human partial length DAPK3 (M1 to A277 residues) expressed in Escherichia coli BL21 at 1 uM by Kinomescan method relative to control
[11] = biological target: NUAK family SNF1-like kinase 2 (Homo sapiens) (UniProt Q9H093); experiment: Binding affinity to wild-type human partial length SNARK (P22 to A333 residues) expressed in HEK293 cells at 1 uM by Kinomescan method relative to control; format: cell-based
[12] = biological target: Dual specificity protein kinase CLK2 (Homo sapiens) (UniProt P49760); experiment: Binding affinity to wild-type human partial length CLK2 (D144 to R498 residues) expressed in Escherichia coli BL21 at 1 uM by Kinomescan method relative to control
[13] = biological target: RAF proto-oncogene serine/threonine-protein kinase (Homo sapiens) (UniProt P04049); experiment: Binding affinity to wild-type human partial length RAF1 (I330 to T640 residues) expressed in Escherichia coli BL21 at 1 uM by Kinomescan method relative to control
Chain of RAF proto-oncogene serine/threonine-protein kinase (Homo sapiens) (P04049 whole entry, the tested form may be a part): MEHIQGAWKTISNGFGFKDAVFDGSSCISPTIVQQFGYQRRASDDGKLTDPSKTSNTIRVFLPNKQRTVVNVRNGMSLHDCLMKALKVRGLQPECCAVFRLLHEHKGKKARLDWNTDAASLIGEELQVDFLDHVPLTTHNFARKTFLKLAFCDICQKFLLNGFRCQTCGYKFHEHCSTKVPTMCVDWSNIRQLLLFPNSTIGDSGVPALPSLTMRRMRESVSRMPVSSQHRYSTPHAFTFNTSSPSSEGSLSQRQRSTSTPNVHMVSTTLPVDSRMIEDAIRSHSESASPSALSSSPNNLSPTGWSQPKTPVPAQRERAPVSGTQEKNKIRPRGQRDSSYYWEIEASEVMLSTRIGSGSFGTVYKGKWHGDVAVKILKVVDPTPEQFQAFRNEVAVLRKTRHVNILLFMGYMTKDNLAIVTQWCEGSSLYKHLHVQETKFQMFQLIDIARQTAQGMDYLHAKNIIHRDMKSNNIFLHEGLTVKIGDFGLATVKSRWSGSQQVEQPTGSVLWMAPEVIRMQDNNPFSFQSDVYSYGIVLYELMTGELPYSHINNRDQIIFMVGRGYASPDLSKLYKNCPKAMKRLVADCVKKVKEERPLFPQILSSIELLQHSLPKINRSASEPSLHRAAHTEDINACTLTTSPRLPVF

HeLa = experiment: Cytotoxicity against human HeLa cells assessed as reduction in cell viability after 72 hrs by CellTiter-Glo assay; format: functional, cell-based
Method in brief: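 Cells were treated across a dose-response range for 72 h, and viability was read by CellTiter-Glo luminescence. Measurements were made in triplicate and reported with standard error.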

[14] = system: Tyrosine-protein kinase ABL1 (Homo sapiens), P00519 [T315I]; experiment: Binding affinity to human non-phosphorylated ABL1 T315I mutant (S229 to K512 residues) expressed in HEK293 cells at 1 uM by Kinomescan method relative to control; format: cell-based
[15] = biological target: Myosin-IIIa (Homo sapiens) (UniProt Q8NEV4); experiment: Binding affinity to wild-type human partial length MYO3A (M1 to K338 residues) expressed in Escherichia coli BL21 at 1 uM by Kinomescan method relative to control
[16] = biological target: Mitogen-activated protein kinase kinase kinase kinase 3 (Homo sapiens) (UniProt Q8IVH8); experiment: Binding affinity to wild-type human partial length MAP4K3 (M1 to D301 residues) expressed in Escherichia coli BL21 at 1 uM by Kinomescan method relative to control
Chain of Mitogen-activated protein kinase kinase kinase kinase 3 (Homo sapiens) (Q8IVH8 whole entry, the tested form may be a part): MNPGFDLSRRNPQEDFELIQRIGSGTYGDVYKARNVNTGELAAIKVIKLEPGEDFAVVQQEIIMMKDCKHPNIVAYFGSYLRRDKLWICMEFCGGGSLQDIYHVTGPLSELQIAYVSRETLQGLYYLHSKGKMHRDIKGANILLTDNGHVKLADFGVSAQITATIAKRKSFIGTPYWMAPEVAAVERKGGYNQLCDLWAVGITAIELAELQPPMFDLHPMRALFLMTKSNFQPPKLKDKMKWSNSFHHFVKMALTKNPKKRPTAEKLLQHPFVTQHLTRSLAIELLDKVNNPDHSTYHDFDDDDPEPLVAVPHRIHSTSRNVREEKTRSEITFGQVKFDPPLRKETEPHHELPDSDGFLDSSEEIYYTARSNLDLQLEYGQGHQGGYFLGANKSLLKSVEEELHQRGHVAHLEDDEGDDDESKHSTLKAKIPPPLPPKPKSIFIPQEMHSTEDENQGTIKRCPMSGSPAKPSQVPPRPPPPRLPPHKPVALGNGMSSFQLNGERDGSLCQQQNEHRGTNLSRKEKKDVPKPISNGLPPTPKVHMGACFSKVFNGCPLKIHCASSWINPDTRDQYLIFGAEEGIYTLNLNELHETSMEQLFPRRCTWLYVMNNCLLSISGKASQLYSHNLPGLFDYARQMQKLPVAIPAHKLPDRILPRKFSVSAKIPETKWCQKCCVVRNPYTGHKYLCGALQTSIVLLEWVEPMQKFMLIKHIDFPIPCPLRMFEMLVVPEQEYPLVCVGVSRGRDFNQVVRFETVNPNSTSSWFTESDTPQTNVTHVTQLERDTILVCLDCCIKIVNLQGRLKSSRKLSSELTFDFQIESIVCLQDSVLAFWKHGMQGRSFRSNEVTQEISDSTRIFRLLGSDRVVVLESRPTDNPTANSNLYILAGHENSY

[17] = biological target: Serine/threonine-protein kinase LATS1 (Homo sapiens) (UniProt O95835); experiment: Binding affinity to wild-type human partial length LATS1 (Q678 to V1130 residues) expressed in Escherichia coli BL21 at 1 uM by Kinomescan method relative to control
Chain of Serine/threonine-protein kinase LATS1 (Homo sapiens) (O95835 whole entry, the tested form may be a part): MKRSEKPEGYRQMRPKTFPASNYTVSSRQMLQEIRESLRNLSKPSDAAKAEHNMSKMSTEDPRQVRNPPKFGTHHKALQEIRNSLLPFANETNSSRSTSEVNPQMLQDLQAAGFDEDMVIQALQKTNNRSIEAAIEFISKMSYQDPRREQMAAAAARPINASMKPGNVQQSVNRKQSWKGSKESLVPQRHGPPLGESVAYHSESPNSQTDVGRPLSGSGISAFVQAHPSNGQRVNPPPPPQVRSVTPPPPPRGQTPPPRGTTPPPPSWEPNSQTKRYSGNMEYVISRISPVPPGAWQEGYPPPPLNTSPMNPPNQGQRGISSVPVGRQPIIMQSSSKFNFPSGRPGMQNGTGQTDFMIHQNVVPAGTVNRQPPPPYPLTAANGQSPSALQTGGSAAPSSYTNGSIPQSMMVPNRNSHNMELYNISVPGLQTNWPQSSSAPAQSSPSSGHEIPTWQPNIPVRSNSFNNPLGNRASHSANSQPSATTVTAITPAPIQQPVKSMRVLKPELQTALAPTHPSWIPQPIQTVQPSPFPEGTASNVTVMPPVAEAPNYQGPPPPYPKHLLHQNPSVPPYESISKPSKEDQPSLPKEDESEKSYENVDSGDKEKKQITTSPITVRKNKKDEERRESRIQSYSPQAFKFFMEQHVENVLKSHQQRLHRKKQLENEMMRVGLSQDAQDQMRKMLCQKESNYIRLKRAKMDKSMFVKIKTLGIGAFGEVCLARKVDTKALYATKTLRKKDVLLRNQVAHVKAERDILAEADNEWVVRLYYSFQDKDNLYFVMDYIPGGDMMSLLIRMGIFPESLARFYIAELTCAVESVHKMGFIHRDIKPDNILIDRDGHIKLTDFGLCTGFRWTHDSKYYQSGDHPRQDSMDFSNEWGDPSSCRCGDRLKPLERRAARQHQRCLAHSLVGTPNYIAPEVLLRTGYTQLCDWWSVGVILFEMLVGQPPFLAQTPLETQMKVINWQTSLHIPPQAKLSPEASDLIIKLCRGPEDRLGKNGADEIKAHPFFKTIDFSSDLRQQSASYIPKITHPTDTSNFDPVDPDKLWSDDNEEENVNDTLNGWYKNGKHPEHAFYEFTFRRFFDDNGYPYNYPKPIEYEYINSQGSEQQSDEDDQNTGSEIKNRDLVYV

[18] = system: Proto-oncogene tyrosine-protein kinase receptor Ret (Homo sapiens), P07949 [M918T]; experiment: Binding affinity to human partial length RET M918T mutant (E713 to D1014 residues) expressed in Escherichia coli BL21 at 1 uM by Kinomescan method relative to control
[19] = biological target: Ribosomal protein S6 kinase alpha-3 (Homo sapiens) (UniProt P51812); experiment: Binding affinity to wild-type human partial length N-terminal RSK3 kinase domain 1 (M1 to Q385 residues) expressed in Escherichia coli BL21 at 1 uM by Kinomescan method relative to control
[20] = biological target: Tyrosine-protein kinase Blk (Homo sapiens) (UniProt P51451); experiment: Binding affinity to wild-type human partial length BLK (G211 to L503 residues) expressed in Escherichia coli BL21 at 1 uM by Kinomescan method relative to control
[21] = biological target: Mitogen-activated protein kinase 15 (Homo sapiens) (UniProt Q8TD08); experiment: Binding affinity to wild-type human partial length ERK8 (M1 to P437 residues) expressed in Escherichia coli BL21 at 1 uM by Kinomescan method relative to control
[22] = biological target: Serine/threonine-protein kinase Nek4 (Homo sapiens) (UniProt P51957); experiment: Binding affinity to wild-type human full length NEK4 (M1 to F841 residues) expressed in HEK293 cells at 1 uM by Kinomescan method relative to control; format: cell-based; method in brief: as §1
[23] = biological target: Tyrosine-protein kinase Srms (Homo sapiens) (UniProt Q9H3Y6); experiment: Binding affinity to wild-type human partial length SRMS (L208 to P488 residues) expressed in HEK293 cells at 1 uM by Kinomescan method relative to control; format: cell-based
Chain of Tyrosine-protein kinase Srms (Homo sapiens) (Q9H3Y6 whole entry, the tested form may be a part): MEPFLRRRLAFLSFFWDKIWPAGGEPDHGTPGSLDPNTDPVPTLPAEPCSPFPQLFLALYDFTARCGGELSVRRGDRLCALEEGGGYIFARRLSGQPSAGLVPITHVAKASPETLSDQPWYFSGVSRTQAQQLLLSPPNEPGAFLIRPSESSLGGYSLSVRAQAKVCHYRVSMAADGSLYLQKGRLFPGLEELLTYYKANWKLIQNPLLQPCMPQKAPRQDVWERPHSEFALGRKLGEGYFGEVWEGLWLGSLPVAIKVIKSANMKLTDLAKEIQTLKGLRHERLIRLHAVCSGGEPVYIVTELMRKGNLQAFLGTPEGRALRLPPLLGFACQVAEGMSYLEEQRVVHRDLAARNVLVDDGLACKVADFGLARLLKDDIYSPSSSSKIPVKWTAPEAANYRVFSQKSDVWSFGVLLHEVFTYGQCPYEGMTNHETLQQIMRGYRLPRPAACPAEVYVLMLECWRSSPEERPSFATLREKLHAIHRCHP

[24] = biological target: Mitogen-activated protein kinase 9 (Homo sapiens) (UniProt P45984); experiment: Binding affinity to wild-type human full length JNK2 (M1 to Q382 residues) expressed in HEK293 cells at 1 uM by Kinomescan method relative to control; format: cell-based; method in brief: as §2

Chain of Aurora kinase C (Homo sapiens) (Q9UQB9 whole entry, the tested form may be a part): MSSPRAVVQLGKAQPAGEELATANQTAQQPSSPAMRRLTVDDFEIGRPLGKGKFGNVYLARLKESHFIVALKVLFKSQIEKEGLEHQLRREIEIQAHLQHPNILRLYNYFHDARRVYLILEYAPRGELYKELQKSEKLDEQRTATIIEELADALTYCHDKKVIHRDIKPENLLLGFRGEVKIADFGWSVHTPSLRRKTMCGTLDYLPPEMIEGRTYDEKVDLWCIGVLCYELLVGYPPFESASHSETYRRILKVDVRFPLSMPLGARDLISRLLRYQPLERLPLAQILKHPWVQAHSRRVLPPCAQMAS

SMILES | Activity [1] | Activity [2] | Activity [3] | Activity [4] | Activity [5] | Activity [6] | Activity [7] | Activity [8] | Activity [9] | Activity [10] | Activity [11] | Activity [12] | Activity [13] | IC50 (HeLa) | Activity [14] | Activity [15] | Activity [16] | Activity [17] | Activity [18] | Activity [19] | other results
CCC(=O)Nc1ccc(C(=O)Nc2ccc(Nc3ncc4c(n3)N(C)c3ccc(C)cc3C(=O)N4C)cc2)cc1 | 1.3% | 86% | 95% | 100% | 64% | 100% | 80% | 95% | 93% | 82% | 65% | 88% | 96% | < 1 nM | 81% | 96% | 79% | 100% | 71% | 85% | Activity [20]: 74%; Activity [21]: 94%; Activity [22]: 76%; Activity [23]: 89%; Activity [24]: 91%
C=CC(=O)Nc1ccc(C(=O)Nc2ccc(Nc3ncc4c(n3)N(C)c3ccc(C)cc3C(=O)N4C)cc2)cc1 | 49% | 99% | 100% | 87% | 68% | 95% | 91% | 99% | 84% | 100% | 93% | 99% | 88% | < 1 nM | 100% | 94% | 97% | 99% | 87% | 89% | Activity [20]: 96%; Activity [21]: 96%; Activity [22]: 86%; Activity [23]: 73%; Activity [24]: 92%
